CHT PAM: allosterically activates the human high affinity choline transporter | B-score at 10 µM | hit rate 0.49% among 310,000 | AID 488977 | CHT-expressing cells, membrane potential dye, choline EC20; active compounds read high; LV-AA mutant CHT in HEK293 cells | Q9GZV3;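 active means initial fluorescence not abnormally high and integrated response B-score, plate-corrected, over 3 SD above library mean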
KCC2 mod: KCC2 (human) Cl- transport modulation. KCC2 cells, thallium flux FluoZin-2 fluorescence. B-score of Tl+ flux slope (higher = more flux/activation; lower = inhibition) at 10 µM. hit rate 2.2% among 190,000. AID 1456;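 active means thallium flux slope and its plate-corrected score both differing from the plate sample mean at a set confidence after two filtering rounds, in either direction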;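 further: slope of fluorescence scaled to starting intensity during 10 to 20 s after thallium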
CHT inh: inhibits the human high affinity choline transporter | Q9GZV3 | CHT-expressing cells, membrane potential dye, choline response; active compounds read low | B-score at 10 µM | hit rate 0.86% among 310,000;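 active means B-score over 3 SD under the library average, and starting fluorescence ratio not unusually high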;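 further: choline stimulus applied at its EC90 after an EC20 pre-addition; B-score computed on integrated fluorescence ratio after choline addition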
Rad51 HR inh: blocks human Rad51 in homologous recombination; Q06609; hRad51 DNA strand exchange, fluorescence dequenching; inhibition, % at 10 µM; hit rate 0.085% among 200,000;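 active means inhibition above 40% at the single screening dose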;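 further: 0% = DMSO control wells and 100% = blanks with heterologous ssDNA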
Target sequence (Q06609 whole entry, looked up): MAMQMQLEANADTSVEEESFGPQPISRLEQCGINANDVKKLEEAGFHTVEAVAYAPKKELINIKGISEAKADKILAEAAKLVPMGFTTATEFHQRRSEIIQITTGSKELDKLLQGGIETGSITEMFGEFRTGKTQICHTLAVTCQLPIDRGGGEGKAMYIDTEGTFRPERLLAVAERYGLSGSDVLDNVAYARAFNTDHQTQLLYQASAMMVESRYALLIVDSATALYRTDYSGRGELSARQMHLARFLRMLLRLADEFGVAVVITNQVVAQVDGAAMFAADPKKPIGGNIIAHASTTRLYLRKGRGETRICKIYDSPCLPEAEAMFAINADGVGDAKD
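Test system – preformed human Rad51 ssDNA filaments · Reagent – Donor/quencher-labelled 47-bp dsDNA substrate · Incubation – 37 °C 15-min filament assembly, 30-min compound preincubation, 15-min exchange · Signal – FRET fluorescence dequenching, excitation 485 nm, emission 520 nm · Read-out – percent inhibition from fluorescence, normalised to plate control and blank means · Benchmarks – plate control and blank wells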
KCC2 sec1: confirmation of human KCC2 transport modulators. shares compounds with KCC2 mod. HEK293-KCC2, thallium flux, FluoZin2 fluorescence; active compounds read high. normalised thallium flux (F/F0 slope) at 10 µM. hit rate 15% among 3,700;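 active means thallium flux slope above the same plate's solvent-only control mean plus 3 SD; inconclusive means the two replicate wells disagree; inactive means no significant difference from solvent-only control wells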
KCC2 bumet counter: thallium flux persisting under bumetanide in KCC2 cells, counter-screen secondary assay; AID 1714; shares compounds with KCC2 mod; hit rate 49% among 3,700; normalized thallium flux at 10 µM; HEK293-KCC2 + bumetanide/ouabain, thallium flux FluoZin2; active compounds read high;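 active means thallium entry rate above the same plate's blocked-transporter control wells by more than 3 SD; inconclusive means the two repeat wells disagree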;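 further: raw slope of fluorescence over initial fluorescence between 10 and 20 s after thallium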
KCC2 sec2: KCC2 (human) modulation, second secondary assay | shares compounds with KCC2 mod | HEK293-KCC2, thallium flux FluoZin2 fluorescence; actives lie on both sides; F/F0 rise rate, 10–20 s post-thallium | normalized thallium flux at 10 µM | hit rate 23% among 3,700 | AID 1715;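 active means thallium flux slope more than 3 SD above or below the plate's solvent-only control mean, mostly below; inconclusive means the two repeat wells disagreed; inactive means no significant shift from solvent-only controls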;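 further: raw slope with 0.1% DMSO as baseline and bumetanide as block control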
HEK293 Tl flux: acts in parental HEK cells, KCC2 counter-screen; shares compounds with KCC2 mod; hit rate 46% among 3,700; thallium flux rate (normalised fluorescence) at 10 µM; HEK293 parental cells, thallium flux FluoZin2, ouabain; baseline-ratio fluorescence slope, 10–20 s after thallium;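 active means thallium flux rate significantly above the same plate's solvent-only control wells, beyond their mean plus 3 SD; inconclusive means the two replicate wells gave conflicting results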
KCC2 retest ouab: confirmation of human KCC2 modulators with ouabain; shares compounds with KCC2 mod; HEK293-KCC2, thallium flux FluoZin2 fluorescence; bidirectional: low = inhibitor, high = activator; raw Tl+ flux slope (below DMSO = inhibition, above = activation) at 10 µM; hit rate 48% among 3,700; AID 1717;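 active means thallium flux slope beyond 3 SD from same-plate DMSO control mean in most replicates, usually higher, sometimes lower; inconclusive means repeat tests gave conflicting results; inactive means no significant difference from controls in most replicates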;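 further: slope of initial-normalized fluorescence between seconds 10 and 20 after thallium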
HEK counter2: counter-screen for KCC2 modulators: effect in parental HEK293 cells; hit rate 33% among 3,700; AID 1718; thallium flux FluoZin-2 fluorescence slope; shares compounds with KCC2 mod; thallium flux slope at 10 µM;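 active means thallium flux slope above the same plate's solvent-control mean plus 3 SD in both duplicate wells; inconclusive means duplicate wells that disagreed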;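 further: run without ouabain in cells lacking the KCC2 cotransporter; slope of fluorescence scaled to its starting value between 10 and 20 s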
* = called active by the depositor; i = inactive; ? = inconclusive; . = no result given. This is a sample that favours compounds with a hit; in the whole collection about 2.6% have one here.

SMILES | CHT PAM | KCC2 mod | CHT inh | Rad51 HR inh | KCC2 sec1 | KCC2 bumet counter | KCC2 sec2 | HEK293 Tl flux | KCC2 retest ouab | HEK counter2
O=C(OCCOc1cccc(Cl)c1)C1CCN(S(=O)(=O)c2ccccc2)CC1 | i | . | i | . | . | . | . | . | . | .
Cc1ccc(OCCSc2nnc(C)c(=O)n2N)cc1 | i | -0.485 | i | 8.8 | . | . | . | . | . | .
O=C(/C=C/c1ccc(Br)cc1)NC(=S)NNC(=O)c1ccco1 | i | 3.92* | i | . | 0.0102 | 0.0103* | 0.034 | ? | 0.0215 | 0.0107
Cc1ccc(OCCC(=O)OCC(=O)N2c3ccccc3CC2C)cc1 (stereo not drawn) | i | -5.12* | i | -5.3 | 0.0077 | 0.00485 | 0.0246* | 0.00724 | 0.0168* | 0.00959
NNc1nc2sc3c(c2c(=O)n1Cc1ccccc1)CCC3 | i | 4.05* | i | -16.6 | 0.0118 | 0.0169* | 0.0373 | ? | ? | 0.0118
CCCc1nc2c(o1)CC(CC(C)SCC)CC2=O (stereo not drawn) | i | 4.89* | i | -1.6 | 0.00621 | 0.00455 | ? | 0.00699 | 0.0175 | 0.00924
Cc1ccc(-n2cc(CNCCc3cscn3)c(-c3ccc(F)cc3)n2)cc1 | i | 0.123 | i | -1.6 | . | . | . | . | . | .
S=c1[nH]nc(Cc2c[nH]c3ccccc23)o1 | i | -5.52* | i | -31.4 | 0.00831 | 0.00568 | 0.0229* | 0.0068 | 0.0114* | 0.00943
CN(C)c1ccc(/C=N/n2c(-c3ccccc3Br)n[nH]c2=S)cc1 | i | 5.79* | i | -3.9 | 0.0109 | 0.023* | 0.0311 | 0.0124* | ? | 0.0112
COc1ccc(CCNC(=O)N[C@@H](Cc2ccccc2)C(=O)O)cc1 | i | . | i | . | . | . | . | . | . | .
COc1ccc(CC(=O)OC(C)CN2CCCCC2)cc1 (stereo not drawn) | i | 0.0546 | i | -7.6 | . | . | . | . | . | .
O=C(c1ccc(F)cc1)C1CCN(CCn2c(=S)[nH]c3ccccc3c2=O)CC1 | i | 7.01* | i | -4.8 | . | . | . | . | . | .
CCCCn1c(=NC(C)=O)c(C#N)cc2c(=O)n3cccc(C)c3nc21 | i | . | i | . | . | . | . | . | . | .
CC(=O)c1c(C)[nH]c(C(=O)N2CCc3ccccc32)c1C | i | . | i | -7.0 | . | . | . | . | . | .
Cc1nn(-c2ccccc2)c(C)c1/C=C/C(=O)OCC(=O)NC1CCS(=O)(=O)C1 (stereo not drawn) | i | . | i | . | 0.0056 | 0.00441 | 0.027 | 0.00806 | 0.0177 | 0.0102
O=C(O)c1cc2cc(Oc3ccccc3)ccc2[nH]1 | i | . | i | . | . | . | . | . | . | .
O=C(Oc1ccc(-n2cnnn2)cc1)c1ccccc1 | i | -0.701 | i | -3.1 | . | . | . | . | . | .
Cc1ccc(Cc2c[nH]c(=S)s2)cc1 | i | 194* | i | 13.0 | ? | 0.143* | 0.109* | 0.112* | 0.136* | 0.0994*
COc1ccc2sc(NC(=O)c3ccco3)nc2c1 | i | 0.0644 | i | -1.9 | . | . | . | . | . | .
[O-][n+]1cccc2c(Br)cc(Br)c(O)c21 | i | 29.3* | i | 3.1 | 0.00707 | 0.0726* | 0.0473* | 0.0466* | 0.0635* | 0.0343*
S=c1[nH]nc(CCc2ccc(Cl)cc2)o1 | i | -7.75* | i | . | 0.0104 | 0.007 | 0.0227* | 0.0074 | 0.0405* | 0.0103
O=C(COc1ccc(S(=O)(=O)N2CCOCC2)cc1)Nc1ccccc1C(F)(F)F | i | 0.968 | i | -2.0 | . | . | . | . | . | .

Screens from PubChem.
